What was measured:
MCF7 [1] = assay: Induction of apoptosis in human MCF7 cells assessed as necrotic cells at 50 uM after 24 hrs by Annexin V-FITC/propidium iodide staining-based flow cytometric analysis (reference value: 0.1%); assay type: functional
MCF7 [2] = assay: Induction of apoptosis in human MCF7 cells assessed as late apoptotic cells at 10 uM after 24 hrs by Annexin V-FITC/propidium iodide staining-based flow cytometric analysis (reference value: 5.6%); assay type: functional
Outline: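 Log-phase cells seeded in 6-well plates and treated after adhesion; incubated in cycles of 6 h on/6 h off up to 48 h. Collected after PBS washes and trypsin, resuspended in Ca2+-enriched binding buffer. Stained with annexin V (1 µg/mL) plus PI (0.5 µg/mL) 15 min in the dark at room temperature. 10,000 events, FL1 vs FL2. At least three repeats.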

COc1cc([C@@H]2c3cc4c(cc3[C@@H](O[C@@H]3O[C@@H]5CO[C@@H](C)O[C@H]5[C@H](O)[C@H]3O)[C@H]3COC(=O)[C@H]23)OCO4)cc(OC)c1O [ETOPOSIDE]
Activity (MCF7 [1]): 0.9% | Activity (MCF7 [2]): 11.5%

— ChEMBL document CHEMBL4346667 (Eur J Med Chem, 2019)
